rCAG binder = r(CAG) repeat RNA binding | TO-PRO-1 dye displacement fluorescence | inhibition, % at 3 µM | 370,000 tested, 1.3% active;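 active means inhibition above the plate cutoff, the mean of all test compounds on that plate plus 3 SD, cut at about 35% in these data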;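 further: higher means more dye released from RNA so lower well fluorescence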
STEP block = STEP (human) phosphatase inhibition | inhibition, % at 20 µM | recombinant STEP, OMFP fluorogenic substrate, fluorescence | P54829 | 360,000 tested, 0.25% active | AID 588621;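 active means inhibition at 20 µM, scaled per plate between control wells, above about 37%, limit read from the data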
Target sequence (P54829 whole entry, looked up): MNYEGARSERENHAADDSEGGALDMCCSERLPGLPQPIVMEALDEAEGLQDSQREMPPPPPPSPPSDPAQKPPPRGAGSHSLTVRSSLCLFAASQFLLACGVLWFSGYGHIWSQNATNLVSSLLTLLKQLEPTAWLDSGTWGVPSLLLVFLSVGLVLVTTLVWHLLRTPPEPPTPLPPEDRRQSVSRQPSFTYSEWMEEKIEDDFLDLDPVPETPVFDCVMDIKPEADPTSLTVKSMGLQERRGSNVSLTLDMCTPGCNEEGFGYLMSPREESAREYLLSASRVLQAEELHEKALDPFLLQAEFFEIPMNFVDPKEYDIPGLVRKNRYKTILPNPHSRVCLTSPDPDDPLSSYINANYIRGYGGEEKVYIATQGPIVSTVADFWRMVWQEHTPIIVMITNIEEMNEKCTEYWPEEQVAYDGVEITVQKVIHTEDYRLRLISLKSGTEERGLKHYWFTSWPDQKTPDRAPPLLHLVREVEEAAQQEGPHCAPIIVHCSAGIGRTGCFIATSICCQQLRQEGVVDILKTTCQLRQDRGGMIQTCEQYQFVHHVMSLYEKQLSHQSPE
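Material: STEP (striatal-enriched tyrosine phosphatase) enzyme, cell-free | Medium: 50 mM Bis-Tris pH 6.0 with 2.5 mM DTT and 0.005% Tween 20 | Read-out: Percent inhibition scaled to no-enzyme and uninhibited-enzyme controls, plate-pattern corrected | Signal: Fluorescence read at 480 nm ex / 540 nm em | Times: 20 min reaction, room temperature, in the dark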
LMPTP inh = LMPTP (human) inhibition | P24666 | recombinant LMPTP-A, OMFP fluorogenic substrate, fluorescence intensity | inhibition, % at 20 µM | 360,000 tested, 0.22% active;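 active means compounds that cut the enzyme signal by at least half of the control window in the single-dose screen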
Target sequence (P24666 whole entry, looked up): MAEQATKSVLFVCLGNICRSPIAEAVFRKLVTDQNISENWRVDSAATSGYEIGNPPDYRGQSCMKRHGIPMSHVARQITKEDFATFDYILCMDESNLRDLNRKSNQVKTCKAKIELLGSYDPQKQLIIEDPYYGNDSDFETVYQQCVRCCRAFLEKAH
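Test system: LMPTP-A, protein tyrosine phosphatase of low molecular weight; Input: 0.625 nM enzyme; Incubation: 50 min dark incubation at room temperature; Signal: endpoint fluorescence intensity from OMFP dephosphorylation; Read-out basis: % inhibition versus control wells.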
Scp1 inh = inhibitors of human Scp-1 phosphatase. Q9GZU7. Recombinant Scp1, phosphopeptide, malachite green phosphate absorbance. AID 493091. inhibition, % at 20 µM. 340,000 tested, 0.88% active;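 active means inhibition above about 50% at 20 µM, limit read from the data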
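System: SCP-1 catalytic domain; Reagent: Phospho 17-mer peptide substrate; Doses: one concentration, 20 µM, with 1.0% DMSO; Incubation: 45 min room-temperature reaction, 5 min colour, 30 min stabiliser; Signal: Phosphate-binding colour reagent, absorbance read at 630 nm.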
NadD block = inhibitors of Staphylococcus aureus NadD; AID 602399; 360,000 tested, 0.78% active; inhibition, % at 20 µM; purified NadD enzyme, colorimetric absorbance read-out; in the data active means inhibition above about 26%
rCAG bind conf = r(CAG) RNA repeat binding, confirmation | shares compounds with rCAG binder | inhibition, % at 3 µM | TO-PRO-1 dye displacement fluorescence | 4,300 tested, 70% active;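 active means inhibition above a per-plate cutoff, the mean inhibition of sample wells plus 3 SD, cut at about 35% in these data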;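 further: loss of TO-PRO-1 fluorescence as compound displaces dye from 1x1 AA loop RNA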
DNA CAG counter = disrupts DNA CAG TO-PRO-1 complex, flagging rCAG hits; AID 652068; 4,300 tested, 94% active; shares compounds with rCAG binder; d(CAG) DNA oligo TO-PRO-1 dye displacement, fluorescence; inhibition, % at 3 µM;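 active means inhibition above its plate's cutoff, the mean test-well inhibition plus 3 SD, cut at about 4.8% in these data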;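 further: hits displace the dye from DNA and so lower well fluorescence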
dCAG dye DR = disrupts DNA CAG TO-PRO-1 complex in dose response; shares compounds with rCAG binder; DNA CAG/GTC duplex TO-PRO-1 dye displacement fluorescence; IC50, µM; 250 tested, 20% active; in the data active means IC50 below about 10 µM
Of the large screens only hits and unclear results are named; the others gave an inactive call (follow-up assays come after a bar, where shown). Rows were chosen to be rich in hits. Some 2.6% of all compounds tested hit in one or more screens of this group.

Cc1c(CCC(=O)O)c(=O)oc2cc3occ(-c4ccc(F)cc4)c3cc12	rCAG binder 47 | rCAG bind conf 44 | DNA CAG counter 12
Fc1ccc(-c2n[nH]c(=S)n2N=Cc2cccc(OCc3ccccc3)c2)cc1	rCAG binder 58 (no result: STEP block, LMPTP inh, Scp1 inh, NadD block) | rCAG bind conf 51 | DNA CAG counter 18
Cc1ccc(-n2c(SCC(=O)Nc3ccc(Cl)cc3)nc(O)cc2=O)cc1	rCAG binder 37.0 | rCAG bind conf inactive | DNA CAG counter 10.2
O=C(O)c1cc(N=Cc2c(O)c3ccccc3oc2=O)ccc1O	rCAG binder 38 | rCAG bind conf inactive | DNA CAG counter inactive
CN1C(=O)c2cc(NC(=O)Nc3ccccc3)ccc2OC[C@H]2O[C@@H](CC(=O)Nc3cc(F)ccc3F)CC[C@@H]21	none (no result: STEP block, LMPTP inh, Scp1 inh, NadD block)
COc1cc(C#Cc2c(-c3cncn3C)n(C)c3ccc(-c4ccc(CN5CCOCC5)cc4)cc23)cc(OC)c1	none
COC(=O)C[C@@H]1CC[C@H]2[C@H](COc3ccc(NC(=O)Nc4ccc(C#N)cc4)cc3C(=O)N2C)O1	none (no result: STEP block, LMPTP inh, Scp1 inh, NadD block)
CNC(=O)C[C@H]1CC[C@H]2[C@@H](COc3ccc(NC(=O)Nc4ccccc4)cc3C(=O)N2C)O1	none (no result: STEP block, LMPTP inh, Scp1 inh, NadD block)
COc1cc(/C=C/C(=O)OCC(=O)NCc2ccco2)ccc1OC(F)F	none
COc1ccc2[nH]c(=O)c(C(=O)O)cc2c1	none
COc1ccc(/C=N/n2c(-c3ccccc3)n[nH]c2=S)cc1	none
COc1cccc(C(=O)Nc2cccc(C(=O)NC3=NN(c4c(Cl)cc(Cl)cc4Cl)C(=O)C3)c2)c1	rCAG binder 56 | rCAG bind conf 48 | DNA CAG counter 17
O=c1oc(-c2ccccc2NS(=O)(=O)c2ccc3ccccc3c2)nc2ccccc12	rCAG binder 66 | rCAG bind conf 37 | DNA CAG counter 12
CN(c1ccc(Cl)cc1)S(=O)(=O)c1nnc(NC(=O)c2ccco2)s1	rCAG binder 39 | rCAG bind conf inactive | DNA CAG counter 7.4
Cc1ccc(NC(=S)NNC(=O)c2ccc(N3CCOCC3)c([N+](=O)[O-])c2)cc1Cl	rCAG binder 80 | rCAG bind conf 84 | DNA CAG counter 46
COc1cc(/C=C2/S/C(=N/S(=O)(=O)c3ccccc3)NC2=O)c([N+](=O)[O-])cc1OC	rCAG binder 78 | rCAG bind conf 77 | DNA CAG counter 41
CCCc1cc(=O)[nH]c(Nc2ccc(OC)c(Cl)c2)n1	rCAG binder 36 | rCAG bind conf inactive | DNA CAG counter 11
O=C(CCn1nnc2ccccc21)N1CCN(c2ccc(F)cc2)CC1	none (no result: STEP block, LMPTP inh, Scp1 inh, NadD block)
COc1ccc(NC(=O)CCNC(=O)c2ccccc2)cc1S(N)(=O)=O	none
COc1ccc(CNc2ncnc(N)n2)cc1	none
CCN1/C(=C/c2ccc3ccccc3[n+]2CCCS(=O)(=O)[O-])C=Cc2cc(C)ccc21	none
COc1ccc([C@@H]2CC=C(C(=O)O)[C@H](c3ccc(Br)cc3)N2S(=O)(=O)c2ccc(C)cc2)cc1OC	rCAG binder 47 | rCAG bind conf 43 | DNA CAG counter 14
O=C(NC1CCCCN(Cc2cccc(Cl)c2)C1=O)c1c(F)cccc1F (centres undefined)	none (no result: STEP block, LMPTP inh, Scp1 inh, NadD block)
O=C(NCCc1ccccc1)C1CCCN1C(=O)NCc1ccccc1 (centres undefined)	none
O=c1oc2ccccc2c2oc3cc(O)c(O)cc3c12	rCAG binder 41 | rCAG bind conf 53 | DNA CAG counter 28
CCOC(=O)c1sc(NC(=O)c2ccccc2C(=O)O)c(C(=O)OCC)c1C	rCAG binder 45 | rCAG bind conf 35 | DNA CAG counter 7.7
COc1ccc(CNC(=O)COc2cc(O)c3c(c2)OC(C)(C)CC3=O)c(OC)c1	none
O=C(OC1CCOC1=O)c1cccc(S(=O)(=O)Nc2cccc(Cl)c2)c1 (centres undefined)	rCAG binder 34.9 | rCAG bind conf inactive | DNA CAG counter 9.1
CCOC(=O)c1cccc(NC(=O)CN(C)S(=O)(=O)c2ccc(F)cc2)c1	none (no result: STEP block, LMPTP inh, Scp1 inh, NadD block)
COC(=O)[C@]12C[C@H](CC(=O)NCC34CC5CC(CC(C5)C3)C4)C(=O)N(Cc3ccccc3)C1=C[C@H](C(C)(C)C)O[C@@H]2C	none (no result: STEP block, LMPTP inh, Scp1 inh, NadD block)
Cc1cc(NS(=O)(=O)c2ccc(NC(=O)COc3ccccc3C(C)(C)C)cc2)no1	rCAG binder 71.5 | rCAG bind conf 58.1 | DNA CAG counter 24.7
CC(=O)NS(=O)(=O)c1ccc(NC(=O)/C=C/c2cn(-c3ccccc3)nc2-c2ccccc2)cc1	rCAG binder 87 | rCAG bind conf 86 | DNA CAG counter 66
C=CCN1c2ccc(Br)cc2C(=O)CS1(=O)=O	rCAG binder 66 | rCAG bind conf inactive | DNA CAG counter 6.3
CC(C)n1c(O)c(N=Nc2ccc(Cl)c(C(=O)O)c2)c2ccccc21	rCAG binder 38.1 | rCAG bind conf 35.8 | DNA CAG counter 9.0
C=CCOC(=O)C(CO)NC(=O)CCCC(=O)O (centres undefined)	none (no result: STEP block, LMPTP inh, Scp1 inh, NadD block)
Cc1ccc(S(=O)(=O)N2[C@@H](c3ccc(Cl)cc3)C(C(=O)O)=CC[C@H]2c2ccc(Cl)cc2)cc1	rCAG binder 82 | rCAG bind conf 84 | DNA CAG counter 53
CCOC(=O)C1(Cc2ccccc2)CCN(Cc2ccccc2[N+](=O)[O-])CC1	none (no result: STEP block, LMPTP inh, Scp1 inh, NadD block)
CCCCCOC(=O)C1C(c2ccccc2)C(C(=O)O)C1c1ccccc1 (centres undefined)	rCAG binder 35.4 | rCAG bind conf inactive | DNA CAG counter inactive
CCSc1nnc(NC(=O)C2CCCCC2)s1	none
COc1ccccc1-n1c(SCC(=O)Nc2ccc(Br)cc2)nc(O)cc1=O	rCAG binder 41.5 | rCAG bind conf inactive | DNA CAG counter 7.5
Oc1c(Br)cc(Br)c(/C=N/n2c(-c3ccccc3)n[nH]c2=S)c1Br	rCAG binder 59 | rCAG bind conf 43 | DNA CAG counter 14

Screening results from PubChem.
